Data set [1] concerns RS4-11. Briefly: Antiproliferative activity against human RS4:11 cells assessed as growth inhibition at 20 uM after 48 hrs by CCK-8 assay relative to control. The settings on record: RS4-11, 48 h, read-out: GI. Format: functional. The essentials: (§1)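 Single-dose screen at 20 μM in RS4;11 (human ALL), HL-60 (human promyelocytic leukemia) and HEK293T (normal-cell model). Cells exposed 48 h, viability read by CCK-8, growth inhibition ratio expressed relative to control.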

Data set [2] has as its system HL-60. The data set is described as follows: Antiproliferative activity against human HL60 cells assessed as growth inhibition at 20 uM after 48 hrs by CCK-8 assay relative to control. It counts as functional. The settings on record: HL-60, 48 h, read-out: GI. An outline of the steps: as §1
Background: Formazan colour is commonly taken as a measure of viable cells.

For data set [3], the system named is HEK-293T. Briefly: (§2) Cytotoxicity against HEK293T cells assessed as growth inhibition at 20 uM after 48 hrs by CCK8 assay relative to control. It counts as cell-based. The settings on record: human, hek-293t, 48 h, 20 µM. An outline of the steps: as §1
In data set [4] the test system is RS4-11. Briefly: Antiproliferative activity against human RS4:11 cells assessed as growth inhibition after 48 hrs by CCK-8 assay. It counts as functional, cell-based. The following applies: RS4-11, 48 h.
The test system of data set [5] is HEK-293T. The data set is described as follows: Cytotoxicity against human HEK293T cells assessed as growth inhibition after 48 hrs by CCK8 assay. It counts as cell-based.
Data set [6] can be described thus: as §2. Format: cell-based, HEK-293T. The following applies: human, HEK293T cells; read-out: GI. An outline of the steps:
as §1

In data set [7] the test system is HL-60. The data set is described as follows: Antiproliferative activity against human HL60 cells assessed as growth inhibition after 48 hrs by CCK-8 assay. Format: functional, cell-based. The settings on record: HL-60, 48 h.

The structures appear in SMILES notation. Bounds are passed on as bounds.

With `COc1ccccc1-c1nnc(NC(=O)/C(C#N)=C/c2cccc(OS(=O)(=O)c3ccc(C)cc3)c2)s1`, the inhibition of growth at 20 µM is 41% with RS4-11 [1] and 73% in the data set with HL-60 [2]. The “growth inhibition (GI)” value in the data set on HEK-293T [3] is reported as “Non-Toxic”.
On to `Cc1ccc(S(=O)(=O)Oc2cccc(/C=C(\C#N)C(=O)Nc3nnc(-c4cccs4)s3)c2)cc1`, for which the inhibition of growth at 20 µM worked out at 25% in the data set with RS4-11 [1] and 62% with HL-60 [2]. For the same molecule, the results for the IC50 in the data set with RS4-11 [4], in the data set with HEK-293T [5] and in the data set on HL-60 [7] were > 20 µM, > 20 µM and 8.75 µM, respectively. Moreover, in data set [6], the inhibition at 48 h, 20 µM is 43%.
Take `CC(=O)Nc1ccc(S(=O)(=O)Oc2cccc(/C=C(\C#N)C(=O)Nc3nnc(-c4cccs4)s3)c2)cc1`: the inhibition of growth at 20 µM is 33% in the data set with RS4-11 [1] and 71% in the data set with HL-60 [2]. The results for the IC50 in the data set with RS4-11 [4], with HEK-293T [5] and in the data set on HL-60 [7] were > 20 µM, > 20 µM and 7.94 µM, respectively. The inhibition at 48 h, 20 µM in data set [6] was 20%.
Turning to `N#C/C(=C\c1ccccc1OS(=O)(=O)c1ccc(OC(F)(F)F)cc1)C(=O)Nc1nnc(-c2cc3ccccc3[nH]2)s1`, the inhibition of growth at 20 µM in the data set on RS4-11 [1] came out at 26%; in the data set with HL-60 [2], 59%. Also, the half-maximal inhibitory concentration (IC50) (in general, the concentration needed to halve the response being measured) is > 20 µM with RS4-11 [4], 14.4 µM in the data set with HEK-293T [5] and 11.1 µM with HL-60 [7]. In addition, in data set [6], the inhibition at 48 h, 20 µM is 53%.
With `COc1ccc(S(=O)(=O)Oc2ccccc2/C=C(\C#N)C(=O)Nc2nnc(-c3cccs3)s2)cc1`, the results for the inhibition of growth at 20 µM in the data set with RS4-11 [1] and in the data set on HL-60 [2] were 76% and 67%, respectively. The IC50 in the data set with RS4-11 [4] was 4.75 µM; in the data set on HEK-293T [5], > 20 µM; in the data set on HL-60 [7] it was 5.23 µM. Moreover, the inhibition at 48 h, 20 µM in data set [6] was found to be 40%.
For the molecule `COc1ccc(Cc2nnc(NC(=O)/C(C#N)=C/c3ccccc3OS(=O)(=O)c3ccc(Cl)cc3)s2)cc1`, in the data set with RS4-11 [1], the inhibition of growth at 20 µM was found to be 79%. Besides, the IC50 with RS4-11 [4] is 4.02 µM; in the data set with HEK-293T [5] it was > 50 µM. In data set [6], the inhibition at 48 h, 20 µM was found to be 34%.
Regarding `COc1ccc(S(=O)(=O)Oc2ccccc2/C=C(\C#N)C(=O)Nc2nnc(Cc3ccc(C)cc3)s2)cc1`, the inhibition of growth at 20 µM in the data set on RS4-11 [1] was determined as 79%; in the data set with HL-60 [2] it was 100%. The IC50 is 1.01 µM with RS4-11 [4], > 50 µM in the data set with HEK-293T [5] and 4.08 µM in the data set on HL-60 [7]. Also, in data set [6], the inhibition at 48 h, 20 µM turned out to be 28%.
In the case of `COc1ccc(S(=O)(=O)Oc2ccccc2/C=C(\C#N)C(=O)Nc2nnc(Cc3ccccc3)s2)cc1`, the inhibition of growth at 20 µM in the data set with RS4-11 [1] is 78%; in the data set on HL-60 [2] it was 100%. Moreover, the concentration for half-maximal inhibition (IC50) in the data set with RS4-11 [4] was 1.06 µM; in the data set on HEK-293T [5], > 50 µM; with HL-60 [7], 3.17 µM. Also, in data set [6], the inhibition at 48 h, 20 µM turned out to be 23%.
Turning to `N#C/C(=C\c1ccccc1OS(=O)(=O)c1ccccc1[N+](=O)[O-])C(=O)Nc1nnc(Cc2cccc3ccccc23)s1`, the inhibition of growth at 20 µM came out at 66% in the data set on RS4-11 [1] and 23% in the data set on HL-60 [2]. For the same molecule, the “growth inhibition (GI)” value with HEK-293T [3] was “Non-Toxic”.
`COc1ccc(Cc2nnc(NC(=O)/C(C#N)=C/c3ccccc3OS(=O)(=O)c3ccc([N+](=O)[O-])cc3)s2)cc1`: the inhibition of growth at 20 µM amounted to 70% in the data set with RS4-11 [1] and 51% with HL-60 [2]. For the same molecule, the IC50 in the data set on RS4-11 [4] was 3.67 µM; with HEK-293T [5] it was > 50 µM; in the data set with HL-60 [7], 10.9 µM. The inhibition at 48 h, 20 µM in data set [6] amounted to 17%.
Consider `N#C/C(=C\c1ccccc1OS(=O)(=O)c1ccccc1[N+](=O)[O-])C(=O)Nc1nnc(Cc2cccc(F)c2)s1`, for which the inhibition of growth at 20 µM was found to be 68% in the data set with RS4-11 [1] and 23% with HL-60 [2]. In addition, in the data set with HEK-293T [3], the “growth inhibition (GI)” value is “Non-Toxic”.
For `COc1ccc(S(=O)(=O)Oc2ccccc2/C=C(\C#N)C(=O)Nc2nnc(Cc3cccc4ccccc34)s2)cc1`, the figures for the inhibition of growth at 20 µM with RS4-11 [1] and with HL-60 [2] were 78% and 98%, respectively. For the same molecule, the figures for the IC50 with RS4-11 [4], in the data set on HEK-293T [5] and in the data set on HL-60 [7] were 1.36 µM, > 50 µM and 4.7 µM, respectively. In data set [6], the inhibition at 48 h, 20 µM came to 29%.
In the case of `COc1ccc(S(=O)(=O)Nc2cccc(/C=C(\C#N)C(=O)Nc3nnc(-c4cccs4)s3)c2)cc1`, the inhibition of growth at 20 µM in the data set with RS4-11 [1] was 40%; in the data set with HL-60 [2] it was 77%. In addition, the figures for the IC50 in the data set on RS4-11 [4], in the data set with HEK-293T [5] and in the data set with HL-60 [7] were > 20 µM, > 20 µM and 8.37 µM, respectively. Besides, the inhibition at 48 h, 20 µM in data set [6] worked out at 21%.
As to `N#C/C(=C\c1ccccc1OS(=O)(=O)c1ccc([N+](=O)[O-])cc1)C(=O)Nc1nnc(Cc2cccc(F)c2)s1`, the inhibition of growth at 20 µM in the data set on RS4-11 [1] was found to be 65%; with HL-60 [2] it was 18%. In the data set on HEK-293T [3], the “growth inhibition (GI)” value is recorded as “Non-Toxic”.
As to `COc1ccc(S(=O)(=O)Oc2ccccc2/C=C(\C#N)C(=O)Nc2nnc(Cc3cccc(F)c3)s2)cc1`, the inhibition of growth at 20 µM with RS4-11 [1] worked out at 74%; with HL-60 [2] it was 100%. The figures for the IC50 in the data set with RS4-11 [4], in the data set with HEK-293T [5] and in the data set with HL-60 [7] were 1.21 µM, > 50 µM and 3.88 µM, respectively. Further, the inhibition at 48 h, 20 µM in data set [6] came to 29%.
On to `Cc1ccc(S(=O)(=O)Oc2cccc(/C=C(\C#N)C(=O)Nc3nnc(C)s3)c2)cc1`, for which the values for the inhibition of growth at 20 µM with RS4-11 [1] and in the data set with HL-60 [2] were 28% and 71%, respectively. Further, the IC50 in the data set with RS4-11 [4] was > 20 µM; in the data set on HEK-293T [5], > 50 µM; with HL-60 [7], 5.78 µM. Moreover, the inhibition at 48 h, 20 µM in data set [6] is 27%.
On to `N#C/C(=C\c1ccccc1OS(=O)(=O)c1ccc(C(F)(F)F)cc1)C(=O)Nc1nnc(-c2cccs2)s1`, for which the inhibition of growth at 20 µM in the data set with RS4-11 [1] worked out at 58%; in the data set with HL-60 [2], 55%. The figures for the IC50 in the data set with RS4-11 [4], in the data set with HEK-293T [5] and in the data set on HL-60 [7] were 10.5 µM, 12.3 µM and 17.5 µM, respectively. Besides, the inhibition at 48 h, 20 µM in data set [6] turned out to be 57%.
With `Cc1ccc(Cc2nnc(NC(=O)/C(C#N)=C/c3ccccc3OS(=O)(=O)c3ccc([N+](=O)[O-])cc3)s2)cc1`, the inhibition of growth at 20 µM was 64% in the data set with RS4-11 [1] and 17% in the data set on HL-60 [2]. Further, the inhibition at 48 h, 20 µM in data set [6] was 9%.
As to `N#C/C(=C\c1ccccc1OS(=O)(=O)c1ccc(Cl)cc1)C(=O)Nc1nnc(Cc2ccccc2)s1`, the inhibition of growth at 20 µM in the data set with RS4-11 [1] turned out to be 73%; in the data set with HL-60 [2], 26%. The inhibition at 48 h, 20 µM in data set [6] came out at 25%.
Turning to `Cc1ccc(Cc2nnc(NC(=O)/C(C#N)=C/c3ccccc3OS(=O)(=O)c3ccc(Cl)cc3)s2)cc1`, the inhibition of growth at 20 µM in the data set with RS4-11 [1] was found to be 72%; with HL-60 [2], 38%. In data set [6], the inhibition at 48 h, 20 µM was 8%.
The matching figures for `Cc1ccc(Cc2nnc(NC(=O)/C(C#N)=C/c3ccccc3OS(=O)(=O)c3ccc(C)cc3)s2)cc1`: 66%, 17% and 22%.
With `Cc1ccc(S(=O)(=O)Oc2ccccc2/C=C(\C#N)C(=O)Nc2nnc(C)s2)cc1`, the inhibition of growth at 20 µM with RS4-11 [1] amounted to 33%; with HL-60 [2], 78%. Moreover, the IC50 in the data set with RS4-11 [4] was > 20 µM; in the data set on HEK-293T [5], > 20 µM; in the data set with HL-60 [7], 11.5 µM. Moreover, the inhibition at 48 h, 20 µM in data set [6] came to 35%.
`N#C/C(=C\c1ccccc1OS(=O)(=O)c1ccc(F)cc1)C(=O)Nc1nnc(Cc2ccc(Cl)cc2)s1`: the results for the inhibition of growth at 20 µM with RS4-11 [1] and with HL-60 [2] were 64% and 20%, respectively. For the same molecule, in data set [6], the inhibition at 48 h, 20 µM is 14%.

Values taken from ChEMBL document CHEMBL4627348, “Synthesis of (1,3,4-thiadiazol-2-yl)-acrylamide derivatives as potential antitumor agents against acute leukemia cells” (Bioorg Med Chem Lett, 2020).
